Screening data deposited in PubChem by several laboratories.
Only a selection was taken, and hits are over-represented in it overall.
T cell HTS – modulates CD8 T cell binding to vesicles | 2C CD8+ T cell-vesicle binding, flow cytometry; active compounds read low | response (vesicle binding), % at 7 µM | hit rate 0.068% among 330,000;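 active = response, share of CD8 T cells binding vesicles, and their 90th percentile fluorescence all below set limits, cut at about 80% in these data, passing the limit was not always enough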;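 also: values below 100% mean blocked vesicle binding to the CD8+ T cells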
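Also added: QL9-peptide-loaded Drosophila micro-vesicles bearing Ld, ICAM-1 and B7-1; Test system: purified 2C TCR transgenic mouse naive CD8+ T cells; Measured by: cytometric PE anti-B7-1 and Alexa647 anti-CD8 signals after 1% paraformaldehyde fixation; Timing: binding step 1.5 h, 37 °C, antibody labelling 20 min, ice.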
ALR H2O2 inh – blocks human ALR sulfhydryl oxidase activity. P55789. purified ALR, DTT oxidation, H2O2 HRP-luminol luminescence. inhibition, % (concentration not given with the values). hit rate 3.8% among 290,000. AID 485317;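 active = mean replicate inhibition above about 79%, with every replicate also reaching it, limit read from the data; inconclusive = only one of the two criteria met; inactive = mean below limit and not every replicate reaching it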
Target sequence (P55789 whole entry, looked up): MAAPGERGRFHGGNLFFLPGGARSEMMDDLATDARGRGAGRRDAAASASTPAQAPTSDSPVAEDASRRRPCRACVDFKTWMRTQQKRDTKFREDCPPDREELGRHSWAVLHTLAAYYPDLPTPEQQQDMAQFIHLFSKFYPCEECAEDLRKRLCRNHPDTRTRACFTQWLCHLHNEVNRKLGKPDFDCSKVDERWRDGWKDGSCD
Glyco luc inh – N-linked glycosylation inhibition; D54 ERlucT glycosylation luciferase reporter, 24 h; percent of 100 nM tunicamycin response; reporter increase, % at 12.5 µM; hit rate 0.23% among 360,000; AID 588692;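 active = mean luciferase reporter signal, scaled so untreated is 0 and the glycosylation-blocking control 100, at or above a set limit in every replicate; inconclusive = mean reaches the limit but not every replicate does; inactive = mean below the limit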;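 also: luciferase carries N-glycosylation sites so blocking glycosylation raises the light; 0% = median of neutral control wells and 100% = median of 100 nM tunicamycin wells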
An asterisk follows results filed as active.

How did COc1ccc(CN(CC(=O)NC2CCCC2)C(=O)CCC(=O)Nc2nc(C)cs2)cc1 do in these assays?
T cell HTS: 155.5; ALR H2O2 inh: -3.1; Glyco luc inh: 1.5

How did Cc1nnc(Cn2cnc3c2c(=O)n(C)c(=O)n3C)o1 do in these assays?
T cell HTS: 820.0; ALR H2O2 inh: 5.1; Glyco luc inh: 2.4

Results for COc1ccc(NC(=O)CSCc2ccccc2C)cc1 ?
T cell HTS: 262.5; ALR H2O2 inh: 84.0*; Glyco luc inh: -0.9

How did COc1cc(CCC(=O)Nc2nnc(C)s2)cc(OC)c1OC do in these assays?
T cell HTS: 153.2; ALR H2O2 inh: -2.7; Glyco luc inh: 32.9*

How did O=[N+]([O-])c1ccc(S(=O)(=O)c2ccccc2)nc1 do in these assays?
T cell HTS: 113.3; ALR H2O2 inh: 98.0*; Glyco luc inh: -16.3

How did Nc1nc(-c2ccccn2)nc(N)c1Cc1ccc(Cl)cc1Cl do in these assays?
T cell HTS: 371.4; ALR H2O2 inh: -2.7; Glyco luc inh: 19.7

What do the screens show for `COc1cccc(C(=O)N2CCN(Cc3ccccc3Br)CC2)c1`?
T cell HTS: 281.0; ALR H2O2 inh: 0.1; Glyco luc inh: -3.0

Results for COc1ccc(S(=O)(=O)NC(=O)C2(C)CCN2C(=O)CCc2ccc(Cl)cc2Cl)cc1 (configuration not stated) ?
Glyco luc inh: 1.2

What do the screens show for `O=C(CCc1n[nH]c(=O)[nH]c1=O)N/N=C/c1ccco1`?
T cell HTS: 466.8; ALR H2O2 inh: -4.2; Glyco luc inh: 2.0

Results for CCC(=O)NC(=S)NNC(=O)c1ccc(O)cc1 ?
T cell HTS: inactive; ALR H2O2 inh: 39.0; Glyco luc inh: 1.8

How did COc1cc(OC)cc(C(=O)NCC2CCCN(C(=O)c3csc(C(C)C)n3)C2)c1 (configuration not stated) do in these assays?
T cell HTS: 378.2; ALR H2O2 inh: -7.1; Glyco luc inh: 1.9

Results for CC(=O)N/C(=C/c1ccc(OS(=O)(=O)c2ccc(C)cc2)cc1)C(=O)NCCCO ?
T cell HTS: 393.5; ALR H2O2 inh: -1.2; Glyco luc inh: 1.3

Results for CCC(C)[C@H](NC(=O)N1CC(=O)Nc2ccccc21)C(=O)Nc1nccs1 (some centres not stated) ?
T cell HTS: 255.0; ALR H2O2 inh: 3.7; Glyco luc inh: 2.5

What do the screens show for `O=C(CN1CCC(n2cnc3cc(F)ccc32)CC1)Nc1ccccc1Br`?
T cell HTS: 331.6; ALR H2O2 inh: -1.8; Glyco luc inh: 0.4

What do the screens show for `Cc1ccc(/C=C2/C(=N)N3N=C(CC(=O)N4CCCC4)SC3=NC2=O)cc1`?
T cell HTS: 331.0; ALR H2O2 inh: 97.4*; Glyco luc inh: 5.4

How did Cc1ccc(S(=O)(=O)N2CCCCC2)cc1NC(=O)c1ccncc1 do in these assays?
Glyco luc inh: -0.4

How did O=c1[nH]n2c(=O)c3c([nH]c2c1N=Nc1cccc(Cl)c1)CCC3 do in these assays?
T cell HTS: 259.0; ALR H2O2 inh: 35.2; Glyco luc inh: 2.7

Results for C[C@@H]1CC=C[C@H]2[C@H]1C(=O)N(Cc1ccccc1)[C@H]2c1ccoc1 ?
Glyco luc inh: 3.7

How did CCOC(=O)C1CCN(C(=O)CNC(=O)c2nn(-c3ccc(OC)cc3OC)c(=O)c3ccccc23)CC1 do in these assays?
T cell HTS: 160.7; Glyco luc inh: -1.4

Results for Cc1c(CCO)c(=O)[nH]n1S(=O)(=O)c1ccc(F)cc1 ?
T cell HTS: 219.6; ALR H2O2 inh: -0.4; Glyco luc inh: -1.6

What do the screens show for `Cc1ccc(-c2cc(C(F)F)nc(S(C)(=O)=O)n2)cc1`?
T cell HTS: 424.3; ALR H2O2 inh: 19.7; Glyco luc inh: 2.7

How did CCCc1nc(SCC(=O)Nc2nc3c(s2)CCCC3)c2ccccc2n1 do in these assays?
T cell HTS: 373.8; ALR H2O2 inh: 98.6*; Glyco luc inh: 1.9

What do the screens show for `Cc1ccc(CS(=O)Cc2ccc(C(=O)N3CCN(c4ccc(F)cc4)CC3)o2)cc1` (configuration not stated)?
T cell HTS: 103.6; ALR H2O2 inh: 38.9; Glyco luc inh: -0.3

How did CCC(CC)NC(=O)C1CC(=O)N(CCc2ccc(F)cc2)C1 (configuration not stated) do in these assays?
T cell HTS: 329.0; ALR H2O2 inh: -22.5; Glyco luc inh: 0.3

Results for CCOc1c(Br)cc(CNc2ccc(N3CCOCC3)cc2)cc1OC ?
T cell HTS: 306.9; ALR H2O2 inh: 98.5*; Glyco luc inh: 3.7

What do the screens show for `CCSc1nc2c(c(-c3ccc(C)o3)c1C#N)CCCC2`?
T cell HTS: 145.1; ALR H2O2 inh: 82.7*; Glyco luc inh: -3.2

What do the screens show for `Cc1ccc(C(=O)NNc2c3ccccc3nc3ccccc23)cc1`?
T cell HTS: 231.6; ALR H2O2 inh: 22.2; Glyco luc inh: 13.6

What do the screens show for `C[C@H](CO)N1C[C@H](C)[C@@H](CN(C)C)OCc2cnnn2CCCC1=O`?
Glyco luc inh: 1.9

What do the screens show for `CCOC(=O)c1cc(-c2ccccc2C)n(CC2CC(c3ccc(OC)cc3)=NO2)n1` (configuration not stated)?
T cell HTS: 225.0; ALR H2O2 inh: 16.6; Glyco luc inh: -0.1

What do the screens show for `COc1ccccc1N=c1oc2cc(O)ccc2cc1C(=O)NCC1CCCO1` (configuration not stated)?
T cell HTS: 487.8; ALR H2O2 inh: 92.1*; Glyco luc inh: -0.8

How did O=C(NC(=S)NNC(=O)c1ccccc1[N+](=O)[O-])c1ccc(Br)cc1 do in these assays?
T cell HTS: 295.4; ALR H2O2 inh: 98.8*; Glyco luc inh: 1.3

What do the screens show for `COc1cccc(C(NC(C)=O)c2nc(-c3cccc(O)c3)cs2)c1` (configuration not stated)?
Glyco luc inh: 9.6

What do the screens show for `O=C(Nc1ccncc1)c1ccccc1Cl`?
T cell HTS: 183.8; ALR H2O2 inh: -8.4; Glyco luc inh: -2.7

How did COc1cc(SC)ccc1C(=O)N1CCN(S(=O)(=O)/C=C/c2ccccc2)CC1 do in these assays?
T cell HTS: 317.4; Glyco luc inh: 0.4

How did CCOc1cc(/C=N/NC(=O)c2c(-c3ccccc3)noc2C)ccc1O do in these assays?
T cell HTS: 211.2; ALR H2O2 inh: 95.9*; Glyco luc inh: -1.0

How did COc1cc(/C=C2\SC(=Nc3ccc(Cl)c(C(=O)O)c3)NC2=O)c(Br)c(Br)c1O do in these assays?
T cell HTS: 184.4; ALR H2O2 inh: 98.1*; Glyco luc inh: 0.5

How did CC(C)(C)OC(=O)N1CCC(NC(=O)c2ncn(Cc3ccccc3)c2C(=O)NC2CCN(C(=O)OC(C)(C)C)CC2)CC1 do in these assays?
T cell HTS: 321.0; ALR H2O2 inh: -2.5; Glyco luc inh: 1.5

What do the screens show for `O=C1OCC(CO)(CO)N=C1NNc1cc(Cl)ccc1Cl`?
T cell HTS: 515.6; ALR H2O2 inh: 98.6*; Glyco luc inh: 1.3

Results for C=CCN1C(=O)/C(=c2\sc3nc(=O)c(Cc4ccccc4Cl)nn3c2=O)c2ccccc21 ?
T cell HTS: 978.2; ALR H2O2 inh: 95.6*; Glyco luc inh: 0.8

Results for Nc1cc(=O)[nH]c(SCC(=O)Nc2cccc(Cl)c2Cl)n1 ?
T cell HTS: 241.6; ALR H2O2 inh: 55.1; Glyco luc inh: 3.2

How did O=S(=O)(c1ccc(F)cc1)N1CCN(Cc2cc3c(cc2Br)OCCO3)CC1 do in these assays?
T cell HTS: 428.2; ALR H2O2 inh: -2.2; Glyco luc inh: -4.4

What do the screens show for `O=C(Nc1ncccc1O)c1ccc(S(=O)(=O)Nc2ccccc2)cc1`?
T cell HTS: 160.1; ALR H2O2 inh: -0.5; Glyco luc inh: 128.8*

What do the screens show for `CC1(Cc2ccc(F)c(Cl)c2)C(=O)Nc2c(Cl)cccc21` (configuration not stated)?
Glyco luc inh: -6.3
